According to ChEMBL document CHEMBL1255379, “Evaluation of Etest method for determining isavuconazole MICs against Cryptococcus gattii and Cryptococcus neoformans” (2008):
Values after ≈ are worked out from the molar mass of the structure shown.

Legend:
Cryptococcus neoformans [1] = assay: Antimicrobial activity against Cryptococcus neoformans by broth microdilution method; assay type: functional
How it was run: (§1)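 CLSI M27-A2 broth microdilution in RPMI 1640 with L-glutamine, no bicarbonate, MOPS-buffered to pH 7.0. Isavuconazole stock in DMSO; final concentrations 0.015 to 8 μg/ml. Inoculum 0.5 × 10³ to 2.5 × 10³ cells/ml from subcultured isolates. Incubated at 35°C. MIC read at 48 and 72 h as 50% reduction in turbidity versus drug-free control. Candida krusei ATCC 6258 and C. parapsilosis ATCC 22019 served as quality controls.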

[2] = test system: Cryptococcus gattii species complex; assay: Antimicrobial activity against Cryptococcus gattii by broth microdilution method; assay type: functional, Cryptococcus bacillisporus; how it was run: as §1
[3] = test system: Cryptococcus gattii species complex; assay: Antimicrobial activity against Cryptococcus gattii by Etest method; assay type: functional, Cryptococcus bacillisporus
How it was run: (§2)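 Isolates (clinical and environmental), maintained in sterile water or glycerol broth, subcultured at least twice on Sabouraud dextrose agar. Suspension adjusted to 0.5 McFarland and swabbed onto RPMI agar plates with 2% glucose; isavuconazole Etest strips applied. Incubated at 35°C, read at 48 and 72 h. MIC taken where prominent growth reduction meets the strip, raised to the next twofold level.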

Cryptococcus neoformans [4] = assay: Antimicrobial activity against Cryptococcus neoformans by Etest method; assay type: functional; how it was run: as §2

`C[C@@H](c1nc(-c2ccc(C#N)cc2)cs1)[C@](O)(Cn1cncn1)c1cc(F)ccc1F` [ISAVUCONAZOLE] showed an MIC (Cryptococcus neoformans [1]) of no more than 0.015 µg/mL, an MIC50 (Cryptococcus neoformans [1]) of no more than 0.015 µg/mL and an MIC90 (Cryptococcus neoformans [1]) of 0.06 µg/mL (≈ 0.137 µM). The MIC [2] was no more than 0.015 µg/mL, the MIC50 [2] was 0.03 µg/mL (≈ 0.0686 µM) and the MIC90 [2] was 0.06 µg/mL (≈ 0.137 µM). It also gave an MIC [3] of 0.003 µg/mL (≈ 0.00686 µM), an MIC50 [3] of 0.032 µg/mL (≈ 0.0731 µM) and an MIC90 [3] of 0.125 µg/mL (≈ 0.286 µM). The MIC (Cryptococcus neoformans [4]) was 0.002 µg/mL (≈ 0.00457 µM), the MIC50 (Cryptococcus neoformans [4]) was 0.023 µg/mL (≈ 0.0526 µM) and the MIC90 (Cryptococcus neoformans [4]) was 0.047 µg/mL (≈ 0.107 µM).
